Consider 30 molecules from ChEMBL document CHEMBL2057128, “Chemoenzymatic synthesis and biological evaluation of 2- and 3-hydroxypyridine derivatives against Leishmania mexicana” (Bioorg Med Chem, 2012).

As a reminder, the IC50 is the concentration that gives 50% inhibition. Higher therefore signals a need for much substance.

Converted amounts (≈) assume the structure as drawn. The source made the active and inactive calls. No cut-off for these calls is given here.

In assay [1] the test system is Leishmania mexicana. Description: Antileishmanial activity against promastigote form of Leishmania mexicana from 10 to 50 ug/mL measured every 2 days for 10 days by neubauer chamber analysis. The class given is functional, organism-based. In outline: (§1)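 Promastigotes grown at 28 °C in cell-free medium (Na2HPO4, KCl, glucose, pH about 7.5) supplemented after sterilization with penicillin (100 IU/mL), streptomycin, haemin and 20% v/v heat-inactivated fetal calf serum. Cultures started from exponential-phase inocula, shaken manually twice daily, compounds added with DMSO at 0.1% final. Parasites counted in a Neubauer chamber every two days over 10 days.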

For assay [2], the system named is Leishmania mexicana. Put plainly: Antileishmanial activity against promastigote form of Leishmania mexicana measured every 2 days for 10 days by neubauer chamber analysis. It is filed as functional, organism-based. In outline: as §1
Assay [3] relates to Leishmania mexicana. Put plainly: Growth inhibition of promastigote form of Leishmania mexicana at 20 ug/mL measured after 10 days by neubauer chamber analysis. Particulars: 240 h, read-out: GI. It is filed as functional. In outline: as §1
Assay [4] deals with Leishmania mexicana. Description: Growth inhibition of promastigote form of Leishmania mexicana at 10 ug/mL measured after 6 days by neubauer chamber analysis. The class given is functional. The settings on record: 144 h, read-out: GI. In outline: as §1
Assay [5] relates to Leishmania mexicana. Put plainly: Growth inhibition of promastigote form of Leishmania mexicana at 20 ug/mL measured after 1 day by neubauer chamber analysis. The settings on record: 24 h, read-out: GI. The class given is functional.

As to `CC(=O)OCCCCCCCCCOc1ccccn1`, the result in the assay on Leishmania mexicana [1] was inactive.

In turn, `CC(=O)OCCCCCCCCCCCCOc1cccnc1` displayed an IC50 with Leishmania mexicana [2] of 12 µg/mL (≈ 37.3 µM). Further, the inhibition of growth at 20 µg/mL came out at 80% with Leishmania mexicana [3] and 50% in the assay with Leishmania mexicana [5]. Moreover, the inhibition of growth at 10 µg/mL in the assay with Leishmania mexicana [4] was determined as 25%.

Take `OCCCCCCCCOc1cccnc1`: the result with Leishmania mexicana [1] was inactive.

For `OCCCCCCCCOc1ccccn1`, in the assay on Leishmania mexicana [1], the outcome was inactive.

As for `OCCCCCCCCCOc1cccnc1`, in the assay on Leishmania mexicana [1], the outcome was inactive.

Turning to `CN[C@@H]1[C@@H](O)[C@@H](O[C@@H]2[C@@H](O)[C@H](O[C@H]3O[C@H]([C@@H](C)O)[C@@H](O)[C@H](O)[C@H]3N)[C@@H](N)C[C@H]2N)OC[C@]1(C)O` [GENETICIN], in the assay on Leishmania mexicana [2], half-maximal inhibition (IC50) was put at 50 µg/mL (≈ 101 µM).

Take `CC(=O)OCCCCCCOc1ccccn1`: the outcome in the assay with Leishmania mexicana [1] was inactive.

On to `CCC(=O)OCCCCCCCCCCCOc1ccccn1`, for which the result in the assay with Leishmania mexicana [1] was inactive.

`CC(=O)OCCCCCCCCCCOc1cccnc1` registered a half-inhibitory concentration (IC50) in the assay with Leishmania mexicana [2] of 20 µg/mL (≈ 68.2 µM).

`OCCCCCCCCCCCOc1ccccn1`: the outcome in the assay on Leishmania mexicana [1] was inactive.

Regarding `OCCCCCCCCCCCCOc1ccccn1`, the outcome in the assay on Leishmania mexicana [1] was inactive.

Turning to `CC(=O)OCCCCCCCCOc1cccnc1`, the result in the assay on Leishmania mexicana [1] was inactive.

Take `OCCCCCCCOc1cccnc1`: the result with Leishmania mexicana [1] was inactive.

For the molecule `CCC(=O)OCCCCCCCCCCCOc1cccnc1`, the outcome in the assay on Leishmania mexicana [1] was inactive.

With `OCCCCCCCCCCCOc1cccnc1`, the outcome with Leishmania mexicana [1] was inactive.

In the case of `OCCCCCCCCCCOc1ccccn1`, in the assay with Leishmania mexicana [1], the outcome was inactive.

Consider `CC(=O)OCCCCCCCOc1ccccn1`, for which the result in the assay on Leishmania mexicana [1] was inactive.

As to `OCCCCCCOc1cccnc1`, the result in the assay with Leishmania mexicana [1] was inactive.

For `OCCCCCCOc1ccccn1`, the outcome in the assay on Leishmania mexicana [1] was inactive.

Turning to `CC(=O)OCCCCCCCCOc1ccccn1`, the outcome in the assay on Leishmania mexicana [1] was inactive.

Regarding `CC(=O)OCCCCCCCOc1cccnc1`, the result in the assay with Leishmania mexicana [1] was inactive.

As to `OCCCCCCCOc1ccccn1`, the outcome in the assay on Leishmania mexicana [1] was inactive.

`OCCCCCCCCCCOc1cccnc1`: the result in the assay with Leishmania mexicana [1] was inactive.

`CC(=O)OCCCCCCOc1cccnc1`: the result in the assay on Leishmania mexicana [1] was inactive.

Turning to `CC(=O)OCCCCCCCCCCCOc1ccccn1`, the result with Leishmania mexicana [1] was inactive.

For the molecule `CC(=O)OCCCCCCCCCCCCOc1ccccn1`, in the assay with Leishmania mexicana [1], the outcome was inactive.

Turning to `OCCCCCCCCCCCCOc1cccnc1`, the half-inhibitory concentration (IC50) in the assay with Leishmania mexicana [2] is 16 µg/mL (≈ 57.3 µM). The inhibition of growth at 20 µg/mL in the assay on Leishmania mexicana [3] was 95%; in the assay with Leishmania mexicana [5], 50%. Moreover, the inhibition of growth at 10 µg/mL in the assay on Leishmania mexicana [4] was found to be 25%.

For `CC(=O)OCCCCCCCCCCOc1ccccn1`, the outcome with Leishmania mexicana [1] was inactive.

As to `CC(=O)OCCCCCCCCCCCOc1cccnc1`, in the assay with Leishmania mexicana [1], the outcome was inactive.

On to `OCCCCCCCCCOc1ccccn1`, for which the outcome in the assay with Leishmania mexicana [1] was inactive.
